Source: ChEMBL document CHEMBL4706622, “Comparative study between the anti-P. falciparum activity of triazolopyrimidine, pyrazolopyrimidine and quinoline derivatives and the identification of new PfDHODH inhibitors” (Eur J Med Chem, 2021)

Columns and labels:
Plasmodium falciparum [1] = experiment: Antimalarial activity against CQ-sensitive Plasmodium falciparum 3D7 infected in erythrocytes by SYBR Green dye based fluorescence assay; type: functional, organism-based
HepG2 = experiment: Cytotoxicity against human HepG2 cells assessed as cell viability after 72 hrs by MTT assay; type: cell-based; conditions: HepG2, 72 h
[2] = Selectivity index, ratio of IC50 for cytotoxicity against human HepG2 cells to IC50 for antimalarial activity against Plasmodium falciparum 3D7; type: toxicity, cell-based; conditions: read-out: Ratio IC50
Plasmodium falciparum [3] = experiment: Inhibition of Plasmodium falciparum DHODH (159- 569 aa) expressed in Escherichia coli BL21(DE3) cells assessed as 2,6-dichloroindophenol reduction at 50 uM by colorimetric method
Procedure, shortened: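 First-stage PfDHODH screen at a single compound concentration of 50 µM, reported as % inhibition. Compounds giving ≥80% inhibition went on to IC50 determination. The PfDHODH final concentration in the inhibition assay was 50 nM.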

[4] = biological target: Dihydroorotate dehydrogenase (quinone), mitochondrial (Homo sapiens) (UniProt Q02127); experiment: Inhibition of human DHODH assessed as 2,6-dichloroindophenol reduction at 50 uM by colorimetric method
Procedure, shortened: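 First-stage HsDHODH screen at a single compound concentration of 50 µM, reported as % inhibition. It was run in parallel with the PfDHODH screen.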

[5] = Inhibition of Plasmodium falciparum DHODH (159- 569 aa) expressed in Escherichia coli BL21(DE3) cells assessed as 2,6-dichloroindophenol reduction by colorimetric method
Procedure, shortened: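 Second-stage PfDHODH IC50 determination from concentration–response curves, run only on compounds giving ≥80% inhibition at 50 µM in the single-point screen. PfDHODH final concentration was 50 nM. IC50 was not assigned where substrate consumption could not be measured at some concentrations on the curve.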

Sequence of Dihydroorotate dehydrogenase (quinone), mitochondrial (Homo sapiens) (Q02127 whole entry): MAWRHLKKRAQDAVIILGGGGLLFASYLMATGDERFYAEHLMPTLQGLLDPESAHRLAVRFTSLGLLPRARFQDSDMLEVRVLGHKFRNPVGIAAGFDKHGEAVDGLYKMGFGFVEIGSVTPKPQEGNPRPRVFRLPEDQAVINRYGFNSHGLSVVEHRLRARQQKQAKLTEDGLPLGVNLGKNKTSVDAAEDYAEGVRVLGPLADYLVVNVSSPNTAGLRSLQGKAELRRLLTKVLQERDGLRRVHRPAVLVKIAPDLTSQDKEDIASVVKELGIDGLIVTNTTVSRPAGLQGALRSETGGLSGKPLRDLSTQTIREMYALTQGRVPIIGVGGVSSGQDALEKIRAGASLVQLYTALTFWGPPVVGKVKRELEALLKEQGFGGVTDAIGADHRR

| Compound | IC50 (Plasmodium falciparum [1]) | inhibition [4] | IC50 [5] | IC50 (HepG2) | selectivity ratio [2] | inhibition (Plasmodium falciparum [3]) |
| --- | --- | --- | --- | --- | --- | --- |
| Cc1cc(Nc2ccc(S(=O)(=O)Nc3ccccc3)cc2)n2nc(C)nc2n1 | 6.9 µM | 0% | > 50 µM | 193 µM | 28 | – |
| Cc1cc(Nc2ccc(S(=O)(=O)Nc3ccc4ccccc4c3)cc2)n2nc(C(F)(F)F)nc2n1 | 0.05 µM | 0% | 0.22 µM | > 100 µM | > 2000 | – |
| CCN(CC)CCCC(C)Nc1ccnc2cc(Cl)ccc12 (stereo not drawn) [CHLOROQUINE] | – | – | – | 384 µM | – | – |
| COc1ccc(NS(=O)(=O)c2ccc(Nc3cc(C)nc4nc(C)nn34)cc2)cc1 | 4 µM | 0% | 1.3 µM | 170 µM | 42.5 | – |
| O=S(=O)(Nc1ccccc1)c1ccc(Nc2ccnc3cc(Cl)ccc23)cc1 | 2 µM | – | – | 92 µM | > 46 | – |
| Cc1cc(Nc2ccc(S(=O)(=O)Nc3ccc(C(F)(F)F)cc3)cc2)n2nc(C)nc2n1 | 0.39 µM | 0% | 0.6 µM | 125 µM | 321 | – |
| O=S(=O)(Nc1ccc(F)cc1)c1ccc(Nc2ccnc3cc(Cl)ccc23)cc1 | 4.6 µM | – | – | 92 µM | > 21 | – |
| COc1ccc(NS(=O)(=O)c2ccc(Nc3ccnc4cc(Cl)ccc34)cc2)cc1 | 2.8 µM | – | – | 92 µM | > 33 | – |
| Cc1cc(Nc2ccc(S(=O)(=O)Nc3ccc(C(F)(F)F)cc3)cc2)n2ncnc2n1 | 0.15 µM | 0% | > 50 µM | > 100 µM | > 667 | – |
| Cc1cc(Nc2ccc(S(=O)(=O)Nc3ccccc3)cc2)n2nc(C(F)(F)F)nc2n1 | 1.3 µM | 0% | > 50 µM | 92 µM | > 70 | < 80% |
| COc1ccc(NS(=O)(=O)c2ccc(Nc3cc(C)nc4nc(C(F)(F)F)nn34)cc2)cc1 | 0.8 µM | 0% | 0.21 µM | 93 µM | > 114 | – |
| C[C@H]1[C@H](OC(=O)CCC(=O)O)O[C@@H]2O[C@@]3(C)CC[C@H]4[C@H](C)CC[C@@H]1[C@@]24OO3 [ARTESUNATE] | 0.009 µM | – | – | 267 µM | 29700 | – |
| Cc1cc(Nc2ccc(S(=O)(=O)Nc3ccc(F)cc3)cc2)n2ncnc2n1 | 2 µM | 0% | 0.3 µM | 367 µM | > 187 | – |
| Cc1cc(Nc2ccc(S(=O)(=O)Nc3ccc4ccccc4c3)cc2)n2ncnc2n1 | 0.23 µM | 0% | 0.3 µM | 56 µM | 243 | – |
| Cc1cc(Nc2ccc(S(=O)(=O)Nc3ccccc3)cc2)n2ncnc2n1 | 9.1 µM | 0% | 0.8 µM | 365 µM | > 40 | – |
| O=S(=O)(Nc1ccc(Cl)cc1)c1ccc(Nc2ccnc3cc(Cl)ccc23)cc1 | 1.7 µM | – | – | 93 µM | > 56 | – |
| Cc1cc(Nc2ccc(S(=O)(=O)Nc3ccc(F)cc3)cc2)n2nc(C(F)(F)F)nc2n1 | 0.086 µM | 0% | 0.5 µM | 101 µM | 1170 | – |
| O=S(=O)(Nc1ccc(C(F)(F)F)cc1)c1ccc(Nc2ccnc3cc(Cl)ccc23)cc1 | 2.1 µM | – | – | 23 µM | 11 | – |
| Cc1cc(Nc2ccc(S(=O)(=O)Nc3ccc4ccccc4c3)cc2)n2nc(C)nc2n1 | 0.64 µM | 0% | 0.4 µM | 56 µM | 87.4 | – |
| Cc1ccc(NS(=O)(=O)c2ccc(Nc3cc(C)nc4nc(C(F)(F)F)nn34)cc2)cc1 | 0.032 µM | 0% | 0.8 µM | 54 µM | 1690 | – |
| Cc1ccc(NS(=O)(=O)c2ccc(Nc3ccnc4cc(Cl)ccc34)cc2)cc1 | 0.97 µM | – | – | 92 µM | > 95 | – |
| Cc1cc(Nc2ccc(S(=O)(=O)Nc3ccc(C(F)(F)F)cc3)cc2)n2nc(C(F)(F)F)nc2n1 | 0.03 µM | 0% | > 50 µM | 90 µM | 3000 | – |
| COc1ccc(NS(=O)(=O)c2ccc(Nc3cc(C)nc4ncnn34)cc2)cc1 | 4 µM | 0% | > 50 µM | 46 µM | > 13 | – |
| O=S(=O)(Nc1ccc2ccccc2c1)c1ccc(Nc2ccnc3cc(Cl)ccc23)cc1 | 0.89 µM | – | – | 13 µM | 15.1 | – |

Second part, led by results:

| IC50 (Plasmodium falciparum [1]) | inhibition [4] | IC50 [5] | Compound | IC50 (HepG2) | selectivity ratio [2] | inhibition (Plasmodium falciparum [3]) |
| --- | --- | --- | --- | --- | --- | --- |
| 8 µM | 0% | > 50 µM | Cc1cc(Nc2ccc(S(=O)(=O)Nc3ccc(C(F)(F)F)cc3)cc2)n2nc(C)cc2n1 | 42 µM | 5.25 | 25% |
| 0.8 µM | 0% | 0.6 µM | Cc1cc(Nc2ccc(S(=O)(=O)Nc3ccc(Cl)cc3)cc2)n2nc(C)nc2n1 | > 50 µM | > 62.5 | – |
| 3 µM | 0% | > 50 µM | Cc1cc(Nc2ccc(S(=O)(=O)Nc3ccc(Cl)cc3)cc2)n2ncnc2n1 | 92 µM | > 31 | – |
| > 10 µM | 0% | > 50 µM | Cc1ccc(NS(=O)(=O)c2ccc(Nc3cc(C)nc4cc(C)nn34)cc2)cc1 | – | – | 25% |
| 2.8 µM | 0% | > 50 µM | Cc1cc(Nc2ccc(S(=O)(=O)Nc3ccccc3)cc2)n2nc(C)cc2n1 | 27 µM | 9.6 | 25% |
| > 10 µM | 0% | > 50 µM | Cc1cc(Nc2ccc(S(=O)(=O)Nc3ccc(F)cc3)cc2)n2nc(C)cc2n1 | – | – | 25% |
| 0.91 µM | 0% | 0.3 µM | Cc1ccc(NS(=O)(=O)c2ccc(Nc3cc(C)nc4nc(C)nn34)cc2)cc1 | 110 µM | 121 | – |
| > 10 µM | 0% | > 50 µM | Cc1cc(Nc2ccc(S(=O)(=O)Nc3ccc4ccccc4c3)cc2)n2nc(C)cc2n1 | – | – | 25% |
| 2.7 µM | 0% | 1 µM | Cc1cc(Nc2ccc(S(=O)(=O)Nc3ccc(F)cc3)cc2)n2nc(C)nc2n1 | 150 µM | 55.6 | – |
| 0.4 µM | 0% | 0.08 µM | Cc1cc(Nc2ccc(S(=O)(=O)Nc3ccc(Cl)cc3)cc2)n2nc(C(F)(F)F)nc2n1 | 47 µM | > 123 | – |
| 0.5 µM | 0% | 0.41 µM | Cc1ccc(NS(=O)(=O)c2ccc(Nc3cc(C)nc4ncnn34)cc2)cc1 | 367 µM | > 728 | – |
| > 10 µM | 0% | > 50 µM | COc1ccc(NS(=O)(=O)c2ccc(Nc3cc(C)nc4cc(C)nn34)cc2)cc1 | – | – | 25% |
| > 10 µM | 0% | > 50 µM | Cc1cc(Nc2ccc(S(=O)(=O)Nc3ccc(Cl)cc3)cc2)n2nc(C)cc2n1 | – | – | 25% |
